ChEMBL document CHEMBL3243991, “Antiinflammatory agents. 1. Synthesis and antiinflammatory activity of 2-amino-3-benzoylphenylacetic acid” (J Med Chem, 1979)

How the values were obtained:
Rattus norvegicus [1] = assay: Antiinflammatory activity in fasted male rat assessed as decrease in carrageenan-induced pleural fluid at 10 mg/kg, po after 5 hrs by Evans blue carrageenan pleural effusion assay relative to control; assay type: functional
Summary of the method: (§1)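 Evans blue carrageenan pleural effusion assay, run by sequential analysis. Screened first at 316 mg/kg orally alongside acetylsalicylic acid at the same dose; active agents were retested in 6 rats at one or two doses against phenylbutazone. Given by gavage (10 mL/kg) in water with 0.5% Tween 80. Pleural fluid measured in mL ± SD; % decrease taken versus vehicle control.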

Rattus norvegicus [2] = assay: Antiinflammatory activity in fasted male rat assessed as decrease in carrageenan-induced pleural fluid at 50 mg/kg, po after 5 hrs by Evans blue carrageenan pleural effusion assay relative to control; assay type: functional; summary of the method: as §1
Rattus norvegicus [3] = assay: Antiinflammatory activity in fasted male rat assessed as decrease in carrageenan-induced pleural fluid at 100 mg/kg, po after 5 hrs by Evans blue carrageenan pleural effusion assay relative to control; assay type: functional; summary of the method: as §1
Rattus norvegicus [4] = assay: Antiinflammatory activity in fasted male rat assessed as decrease in carrageenan-induced pleural fluid at 316 mg/kg, po after 5 hrs by Evans blue carrageenan pleural effusion assay relative to control; assay type: functional; summary of the method: as §1
Liver microsome = assay: Drug metabolism in rat liver microsomes assessed as recovery as total extract radioactivity by TLC; assay type: ADME
Summary of the method: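 14C-labeled substrate (10 mg) was sonicated into 30 mL of 0.1 M Na+/K+ phosphate buffer, pH 7.4. The mixture was extracted with three portions of ether, extract radioactivity recovery was determined, and TLC was run immediately (acetone/CHCl3 2:98).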

Rattus norvegicus [5] = assay: Antiinflammatory activity in fasted male rat assessed as decrease in carrageenan-induced pleural fluid at 4 mg/kg, po after 5 hrs by Evans blue carrageenan pleural effusion assay relative to control; assay type: functional; settings: for inhibition in vivo at 4 mg/kg: Rattus norvegicus, Pleural fluid, po, 5 h; summary of the method: as §1
Rattus norvegicus [6] = assay: Antiinflammatory activity against adjuvant-induced arthritis in Lewis Wistar rat assessed as change in 11 day edema volume in adjuvant injected foot at 3.16 mg/kg, po treated […]; assay type: functional
Rattus norvegicus [7] = assay: Toxicity in adjuvant-induced arthritis Lewis Wistar rat model assessed as change in 11 day weight at 0.316 mg/kg, po treated once daily on days 18 to 22 and […]; assay type: organism-based; parameters: dose 0.316 mg/kg, route oral; settings: in vivo, 264 h
Summary of the method: (§2)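 Therapeutic regimen in the adjuvant-induced arthritic rat model: compound given once daily on days 18-22 and 25-28. Dosed by gavage (10 mL/kg) as a solution or suspension in water containing 0.5% Tween 80. Groups of 8 rats (one group of 7), with vehicle-dosed negative and positive controls. Injected- and uninjected-foot edema (mL ± SD) and body-weight change (g ± SD) recorded over 11 days; p < 0.05 flagged.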

Rattus norvegicus [8] = assay: Antiinflammatory activity against adjuvant-induced arthritis in Lewis Wistar rat assessed as change in 11 day edema volume in adjuvant uninjected foot at 0.316 mg/kg, po treated once daily on days 18 to 22 and […]; assay type: functional; summary of the method: as §2
Rattus norvegicus [9] = assay: Antiinflammatory activity against adjuvant-induced arthritis in Lewis Wistar rat assessed as change in 11 day edema volume in adjuvant uninjected foot at 3.16 mg/kg, po treated once daily on days 18 to 22 and […]; assay type: functional; summary of the method: as §2
Rattus norvegicus [10] = assay: Antiinflammatory activity in fasted male rat assessed as decrease in carrageenan-induced pleural fluid at 0.8 mg/kg, po after 5 hrs by Evans blue carrageenan pleural effusion assay relative to control; assay type: functional; settings: for inhibition in vivo at 0.8 mg/kg: Rattus norvegicus, Pleural fluid, po, 5 h; summary of the method: as §1
Rattus norvegicus [11] = assay: Toxicity in adjuvant-induced arthritis Lewis Wistar rat model assessed as change in 11 day weight at 0.03 mg/kg, po treated once daily on days 18 to 22 and […]; assay type: organism-based; parameters: dose 0.03 mg/kg, route oral; settings: in vivo, 264 h; summary of the method: as §2
Rattus norvegicus [12] = assay: Antiinflammatory activity against adjuvant-induced arthritis in Lewis Wistar rat assessed as potency in adjuvant injected foot treated po once daily on days 18 to 22 and 25 to 28 relative to phenylbutazone
Rattus norvegicus [13] = assay: Antiinflammatory activity against adjuvant-induced arthritis in Lewis Wistar rat assessed as change in 11 day edema volume in adjuvant injected foot at 0.03 mg/kg, po treated once daily on days 18 to 22 and 25 to 28
Rattus norvegicus [14] = assay: Antiinflammatory activity against adjuvant-induced arthritis in Lewis Wistar rat assessed as change in 11 day edema volume in adjuvant uninjected foot at 0.03 mg/kg, po treated once daily on days 18 to 22 and […]; assay type: functional; summary of the method: as §2
Rattus norvegicus [15] = assay: Antiinflammatory activity against adjuvant-induced arthritis in Lewis Wistar rat assessed as change in 11 day edema volume in adjuvant injected foot at 0.316 mg/kg, po treated once daily on days 18 to 22 and […]; assay type: functional; summary of the method: as §2
Rattus norvegicus [16] = assay: Toxicity in adjuvant-induced arthritis Lewis Wistar rat model assessed as change in 11 day weight at 3.16 mg/kg, po treated once daily on days 18 to 22 and […]; assay type: organism-based; parameters: dose 3.16 mg/kg, route oral; settings: in vivo, 264 h; summary of the method: as §2
Rattus norvegicus [17] = assay: Antiinflammatory activity against adjuvant-induced arthritis in Lewis Wistar rat assessed as potency in adjuvant uninjected foot treated po once daily on days 18 to 22 and 25 to 28 relative to phenylbutazone
Rattus norvegicus [18] = assay: Antiinflammatory activity in fasted male rat assessed as decrease in carrageenan-induced pleural fluid at 60 mg/kg, po after 5 hrs by Evans blue carrageenan pleural effusion assay relative to control; assay type: functional; summary of the method: as §1
Rattus norvegicus [19] = assay: Antiinflammatory activity in fasted male rat assessed as decrease in carrageenan-induced pleural fluid at 300 mg/kg, po after 5 hrs by Evans blue carrageenan pleural effusion assay relative to control; assay type: functional; summary of the method: as §1
Rattus norvegicus [20] = assay: Antiinflammatory activity against adjuvant-induced arthritis in Lewis Wistar rat assessed as change in 11 day edema volume in adjuvant injected foot at 0.0316 mg/kg, po treated […]; assay type: functional
Rattus norvegicus [21] = assay: Toxicity in adjuvant-induced arthritis Lewis Wistar rat model assessed as change in 11 day weight at 0.0316 mg/kg, po treated once daily on days 18 to 22 and 25 to 28; settings: in vivo, 264 h
Rattus norvegicus [22] = assay: Toxicity in adjuvant-induced arthritis Lewis Wistar rat model assessed as change in 11 day weight at 0.0031 mg/kg, po treated once daily on days 18 to 22 and 25 to 28; settings: in vivo, 264 h
Rattus norvegicus [23] = assay: Antiinflammatory activity against adjuvant-induced arthritis in Lewis Wistar rat assessed as change in 11 day edema volume in adjuvant uninjected foot at 0.0031 mg/kg, po […]; assay type: functional
Rattus norvegicus [24] = assay: Antiinflammatory activity against adjuvant-induced arthritis in Lewis Wistar rat assessed as change in 11 day edema volume in adjuvant injected foot at 0.0031 mg/kg, po treated once daily on days 18 to 22 and […]; assay type: functional; summary of the method: as §2
Rattus norvegicus [25] = assay: Antiinflammatory activity against adjuvant-induced arthritis in Lewis Wistar rat assessed as change in 11 day edema volume in adjuvant uninjected foot at 0.0316 mg/kg, po treated once daily on days 18 to 22 and […]; assay type: functional; summary of the method: as §2
Rattus norvegicus [26] = assay: Antiinflammatory activity against adjuvant-induced arthritis in Lewis Wistar rat assessed as change in 11 day edema volume in adjuvant injected foot at 31.6 mg/kg, po treated […]; assay type: functional
Rattus norvegicus [27] = assay: Antiinflammatory activity against adjuvant-induced arthritis in Lewis Wistar rat assessed as change in 11 day edema volume in adjuvant uninjected foot at 10 mg/kg, po […]; assay type: functional
Rattus norvegicus [28] = assay: Toxicity in adjuvant-induced arthritis Lewis Wistar rat model assessed as change in 11 day weight at 10 mg/kg, po treated once daily on days 18 to 22 and […]; assay type: organism-based; parameters: dose 10 mg/kg, route oral; settings: in vivo, 264 h; summary of the method: as §2
Rattus norvegicus [29] = assay: Antiinflammatory activity in fasted male rat assessed as decrease in carrageenan-induced pleural fluid at 2 mg/kg, po after 5 hrs by Evans blue carrageenan pleural effusion assay relative to control; assay type: functional; summary of the method: as §1
Rattus norvegicus [30] = assay: Antiinflammatory activity against adjuvant-induced arthritis in Lewis Wistar rat assessed as change in 11 day edema volume in adjuvant uninjected foot at 31.6 mg/kg, po treated once daily on days 18 to 22 and […]; assay type: functional; summary of the method: as §2
Rattus norvegicus [31] = assay: Toxicity in adjuvant-induced arthritis Lewis Wistar rat model assessed as change in 11 day weight at 31.6 mg/kg, po treated once daily on days 18 to 22 and 25 to 28; settings: in vivo, 264 h
Rattus norvegicus [32] = assay: Antiinflammatory activity in fasted male rat assessed as decrease in carrageenan-induced pleural fluid at 20 mg/kg, po after 5 hrs by Evans blue carrageenan pleural effusion assay relative to control; assay type: functional; summary of the method: as §1
Rattus norvegicus [33] = assay: Antiinflammatory activity against adjuvant-induced arthritis in Lewis Wistar rat assessed as change in 11 day edema volume in adjuvant injected foot at 10 mg/kg, po treated once daily on days 18 to 22 and […]; assay type: functional; summary of the method: as §2

O=C(c1ccccc1)c1cccc2c1NCC2
inhibition in vivo at 10 mg/kg (Rattus norvegicus [1]): 14.5% | inhibition in vivo at 50 mg/kg (Rattus norvegicus [2]): 35.5%

O=C(O)c1cccc2c1NCC2
inhibition in vivo at 100 mg/kg (Rattus norvegicus [3]): 12.6%

O=C1Nc2c(cccc2C(=O)c2ccccc2)C1=O
inhibition in vivo at 316 mg/kg (Rattus norvegicus [4]): 18.4%

O=C(c1ccccc1)c1cccc2cc[nH]c12
Drug recovery (Liver microsome): 16%

O=C(c1cccc2c1NCC2)[14c]1[14cH][14cH][14cH][14cH][14cH]1
Drug recovery (Liver microsome): 49%

CCOC(=O)Cc1cccc(C(=O)c2ccccc2)c1N
inhibition in vivo at 4 mg/kg (Rattus norvegicus [5]): 37.3% | Activity (Rattus norvegicus [6]): -0.6 mL | Activity (Rattus norvegicus [7]): 10 g | Activity (Rattus norvegicus [8]): 0.1 mL | Activity (Rattus norvegicus [9]): -0.1 mL | inhibition in vivo at 0.8 mg/kg (Rattus norvegicus [10]): 26.9% | Activity (Rattus norvegicus [11]): 11 g | fold change (FC) (Rattus norvegicus [12]): 10.9 | Activity (Rattus norvegicus [13]): 0.4 mL | Activity (Rattus norvegicus [14]): 0.6 mL | Activity (Rattus norvegicus [15]): -0.1 mL | Activity (Rattus norvegicus [16]): 13 g | fold change (FC) (Rattus norvegicus [17]): 5.1

O=C1Cc2cccc(C(=O)c3ccccc3)c2N1
inhibition in vivo at 60 mg/kg (Rattus norvegicus [18]): 11.1% | inhibition in vivo at 300 mg/kg (Rattus norvegicus [19]): 17.5%

Nc1c(CC(=O)[O-])cccc1C(=O)c1ccccc1.[Na+] [AMFENAC SODIUM]
inhibition (INH) (Rattus norvegicus [5]): 33.3% | Activity (Rattus norvegicus [7]): 3 g | Activity (Rattus norvegicus [20]): 0.2 mL | Activity (Rattus norvegicus [8]): -0.2 mL | inhibition (INH) (Rattus norvegicus [10]): 11.1% | Activity (Rattus norvegicus [21]): 6 g | fold change (FC) (Rattus norvegicus [12]): 14.2 | Activity (Rattus norvegicus [22]): 12 g | Activity (Rattus norvegicus [15]): -0.3 mL | Activity (Rattus norvegicus [23]): 0.6 mL | Activity (Rattus norvegicus [24]): 0.2 mL | fold change (FC) (Rattus norvegicus [17]): 23.9 | Activity (Rattus norvegicus [25]): 0.4 mL

Nc1c(CC(=O)O)cccc1C(=O)c1ccccc1 [AMFENAC]
inhibition in vivo at 4 mg/kg (Rattus norvegicus [5]): 33.8% | inhibition in vivo at 0.8 mg/kg (Rattus norvegicus [10]): 10.3%

CC(=O)Oc1ccccc1C(=O)O [ASPIRIN]
inhibition in vivo at 316 mg/kg (Rattus norvegicus [4]): 31.6%

CCCCC1C(=O)N(c2ccccc2)N(c2ccccc2)C1=O [PHENYLBUTAZONE]
Activity (Rattus norvegicus [26]): -0.9 mL | Activity (Rattus norvegicus [6]): -0.3 mL | Activity (Rattus norvegicus [27]): -0.2 mL | Activity (Rattus norvegicus [7]): 8 g | Activity (Rattus norvegicus [8]): 0.4 mL | Activity (Rattus norvegicus [9]): 0 mL | inhibition in vivo at 10 mg/kg (Rattus norvegicus [1]): 10.5% | Activity (Rattus norvegicus [28]): 20 g | inhibition in vivo at 50 mg/kg (Rattus norvegicus [2]): 24.2% | inhibition in vivo at 2 mg/kg (Rattus norvegicus [29]): 0% | inhibition in vivo at 100 mg/kg (Rattus norvegicus [3]): 31% | Activity (Rattus norvegicus [30]): -0.4 mL | Activity (Rattus norvegicus [15]): 0.4 mL | Activity (Rattus norvegicus [31]): 26 g | inhibition in vivo at 20 mg/kg (Rattus norvegicus [32]): 19.4% | Activity (Rattus norvegicus [16]): 8 g | Activity (Rattus norvegicus [33]): -0.5 mL
